Source: ChEMBL document CHEMBL4428050, “Design, Synthesis, and Biological Evaluation of Substituted Pyrimidines as Potential Phosphatidylinositol 3-Kinase (PI3K) Inhibitors” (J Med Chem, 2016)
pIC50: −log10 of the molar value.

Key:
[1] = Inhibition of PI3K p110alpha/p85 (unknown origin) using PIP2/ATP as substrate after 1 hr by kinase glo luminescent assay; design: species or system Homo sapiens
Procedure, shortened: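 PI3K p110α activity read by Kinase-Glo Plus luminescence. IC50 is the mean of triplicate measurements.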

[2] = system: A-431; experiment: Antiproliferative activity against human A431 cells after 72 hrs by CCK8 assay; format: functional, cell-based; details: Homo sapiens, A-431, 72 h
[3] = system: U-937; experiment: Antiproliferative activity against human U937 cells after 72 hrs by CCK8 assay; format: functional, cell-based
[4] = system: Bel-7402; experiment: Antiproliferative activity against human Bel7402 cells after 72 hrs by CCK8 assay; format: functional, cell-based; details: Bel-7402, 72 h
[5] = system: HeLa; experiment: Antiproliferative activity against human HeLa cells after 72 hrs by CCK8 assay; format: functional, cell-based
[6] = system: BGC-823; experiment: Antiproliferative activity against human BGC823 cells after 72 hrs by CCK8 assay; format: functional, cell-based
[7] = system: SGC-7901; experiment: Antiproliferative activity against human SGC7901 cells after 72 hrs by CCK8 assay; format: functional, cell-based; details: SGC-7901, 72 h
[8] = system: MOLT-4; experiment: Antiproliferative activity against human MOLT4 cells after 72 hrs by CCK8 assay; format: functional, cell-based
[9] = system: Huh-7; experiment: Antiproliferative activity against human HuH7 cells after 72 hrs by CCK8 assay; format: functional, cell-based; details: Huh-7, 72 h
[10] = system: PANC-1; experiment: Antiproliferative activity against human PANC1 cells after 72 hrs by CCK8 assay; format: functional, cell-based; details: Homo sapiens, PANC-1, 72 h
[11] = system: MCF7; experiment: Antiproliferative activity against human MCF7 cells after 72 hrs by CCK8 assay; format: functional, cell-based
[12] = system: DU-145; experiment: Antiproliferative activity against human DU145 cells after 72 hrs by CCK8 assay; format: functional, cell-based
[13] = system: A549; experiment: Antiproliferative activity against human A549 cells after 72 hrs by CCK8 assay; format: functional, cell-based
[14] = system: K562; experiment: Antiproliferative activity against human K562 cells after 72 hrs by CCK8 assay; format: functional, cell-based
[15] = system: NCI-N87; experiment: Antiproliferative activity against human NCI-N87 cells after 72 hrs by CCK8 assay; format: functional, cell-based
[16] = system: HT-1080; experiment: Antiproliferative activity against human HT1080 cells after 72 hrs by CCK8 assay; format: functional, cell-based; details: HT-1080, 72 h
[17] = system: SK-BR-3; experiment: Antiproliferative activity against human SK-BR-3 cells after 72 hrs by CCK8 assay; format: functional, cell-based; details: SK-BR-3, 72 h

Compound	pIC50 [1]	pIC50 ([3]; Homo sapiens, U-937, 72 h)	pIC50 ([5]; Homo sapiens, HeLa, 72 h)	pIC50 ([6]; Homo sapiens, BGC-823, 72 h)	pIC50 ([8]; Homo sapiens, MOLT-4, 72 h)	pIC50 ([11]; Homo sapiens, MCF7, 72 h)	pIC50 ([12]; Homo sapiens, DU-145, 72 h)	pIC50 ([13]; Homo sapiens, A549, 72 h)	pIC50 ([14]; Homo sapiens, K562, 72 h)	other results
Nc1cc(C(F)(F)F)c(-c2cc(N3CCOCC3)nc(N3C[C@@H]4OCCO[C@@H]4C3)n2)cn1	6.93	5.75	5.37	5.34	5.60	5.31	5.32	5.30	5.76	pIC50 [2]: 5.59; pIC50 [4]: 5.24; pIC50 [7]: 5.43; pIC50 [9]: 5.32; pIC50 [10]: 5.44; pIC50 ([15]; Homo sapiens, NCI-N87, 72 h): 5.71; pIC50 [16]: 5.32
Nc1cc(C(F)(F)F)c(-c2ccc3c(N4CCOCC4)nc(N4CCOCC4)nc3c2)cn1	< 5.00	–	–	–	–	–	–	–	–	–
Nc1cc(C(F)(F)F)c(-c2cc(N3CCOCC3)nc(N3C[C@@H]4OCCO[C@H]4C3)n2)cn1	7.46	–	–	–	–	–	–	–	–	pIC50 ([3]; u-937): 5.82; pIC50 ([5]; hela): 5.61; pIC50 ([6]; bgc-823): 5.55; pIC50 ([8]; molt-4): 6.01; pIC50 ([11]; mcf7): 5.42; pIC50 ([12]; du-145): 5.31; pIC50 ([13]; a549): 5.60; pIC50 [17]: 5.80; pIC50 ([14]; k562): 5.59
Nc1cc(C(F)(F)F)c(-c2cc(N3CCOCC3)nc(NCCN3CCOCC3)n2)cn1	6.25	–	–	–	–	–	–	–	–	–
Nc1cc(C(F)(F)F)c(-c2cc(N3C[C@H]4OCCO[C@@H]4C3)nc(N3CCOCC3)n2)cn1 (racemic)	6.43	5.54	5.27	5.36	5.49	5.14	5.15	5.25	5.50	pIC50 [2]: 5.52; pIC50 [4]: 5.19; pIC50 [7]: 5.32; pIC50 [9]: 5.20; pIC50 [10]: 5.22; pIC50 ([15]; Homo sapiens, NCI-N87, 72 h): 5.21; pIC50 [16]: 5.25
CC(/C=C/C(=O)NO)=C\[C@@H](C)C(=O)c1ccc(N(C)C)cc1 [TRICHOSTATIN]	–	7.40	7.05	7.15	7.70	7.15	7.22	7.30	6.92	pIC50 [2]: 6.74; pIC50 [4]: 7.00; pIC50 [7]: 7.52; pIC50 [9]: 7.22; pIC50 [10]: 7.00; pIC50 [17]: 7.30; pIC50 ([15]; Homo sapiens, NCI-N87, 72 h): 7.22; pIC50 [16]: 7.10
Nc1ncc(-c2cc(N3CCOCC3)nc(N3C[C@H]4OCCO[C@@H]4C3)n2)cn1 (racemic)	6.89	–	–	–	–	–	–	–	–	–
Nc1cc(C(F)(F)F)c(-c2cc(N3CCOCC3)nc(Nc3ccc(N4CCOCC4)cc3)n2)cn1	7.59	5.46	5.16	5.08	5.75	5.03	< 5.00	5.11	5.06	pIC50 [17]: 5.57
Nc1cc(C(F)(F)F)c(-c2cc(N3CCOCC3)nc(N3C[C@H]4C[C@@H]3CO4)n2)cn1	7.22	6.14	5.75	5.61	5.94	5.60	5.62	5.52	5.62	pIC50 [2]: 5.75; pIC50 [4]: 5.55; pIC50 [7]: 5.64; pIC50 [9]: 5.53; pIC50 [10]: 5.56; pIC50 ([15]; Homo sapiens, NCI-N87, 72 h): 5.85; pIC50 [16]: 5.57
CS(=O)(=O)N1CCN(c2nc(-c3cnc(N)cc3C(F)(F)F)cc(N3CCOCC3)n2)CC1	7.64	5.70	5.39	5.44	5.95	5.36	5.18	5.53	5.44	pIC50 [17]: 5.80
Nc1cc(C(F)(F)F)c(-c2cc(N3C[C@@H]4OCCO[C@@H]4C3)nc(N3CCOCC3)n2)cn1	6.05	–	–	–	–	–	< 5.00	–	< 5.00	–
Oc1cccc(-c2nc(N3CCOCC3)c3oc4ncccc4c3n2)c1 [PI-103]	8.13	–	–	–	–	–	–	–	–	–

Continued, in another order:

pIC50 [1]	pIC50 ([3]; Homo sapiens, U-937, 72 h)	pIC50 ([5]; Homo sapiens, HeLa, 72 h)	pIC50 ([6]; Homo sapiens, BGC-823, 72 h)	pIC50 ([8]; Homo sapiens, MOLT-4, 72 h)	pIC50 ([11]; Homo sapiens, MCF7, 72 h)	pIC50 ([12]; Homo sapiens, DU-145, 72 h)	pIC50 ([13]; Homo sapiens, A549, 72 h)	pIC50 ([14]; Homo sapiens, K562, 72 h)	Compound	other results
< 5.00	–	–	–	–	–	–	–	–	C[C@@H]1CN(c2nc(-c3cnc(N)cc3C(F)(F)F)nc(N3C[C@@H](C)O[C@@H](C)C3)n2)C[C@H](C)O1	–
6.65	–	–	–	–	–	–	–	–	C[C@@H]1CN(c2cc(-c3cnc(N)cc3C(F)(F)F)nc(N3CCOCC3)n2)C[C@H](C)O1	–
< 5.00	–	–	–	–	–	–	–	–	C[C@@H]1CN(c2cc(-c3cnc(N)cc3C(F)(F)F)nc(N3C[C@@H](C)O[C@@H](C)C3)n2)C[C@H](C)O1	–
< 5.00	–	–	–	–	–	–	–	–	C[C@@H]1CN(c2nc(N3C[C@@H](C)O[C@@H](C)C3)c3ccc(-c4cnc(N)cc4C(F)(F)F)cc3n2)C[C@H](C)O1	–
< 5.00	–	–	–	–	–	–	–	–	C[C@@H]1CN(c2nc(-c3cnc(N)cc3C(F)(F)F)nc(N3C[C@@H]4OCCO[C@@H]4C3)n2)C[C@H](C)O1	–
7.49	5.52	–	5.02	5.92	5.09	–	5.39	–	Nc1cc(C(F)(F)F)c(-c2nc(N3CCOCC3)nc(N3C[C@H]4OCCO[C@@H]4C3)n2)cn1 (racemic)	pIC50 [2]: < 5.00; pIC50 [4]: 5.23; pIC50 ([5]; hela): < 5.00; pIC50 [7]: 5.35; pIC50 [9]: 5.25; pIC50 [10]: 5.21; pIC50 ([12]; du-145): 5.48; pIC50 ([14]; k562): < 5.00; pIC50 ([15]; nci-n87): 6.11; pIC50 [16]: 5.00
7.04	6.24	5.74	5.85	6.38	5.85	5.85	5.72	5.57	C[C@@H]1CN(c2nc(-c3cnc(N)cc3C(F)(F)F)cc(N3CCOCC3)n2)C[C@H](C)O1	pIC50 [2]: 5.64; pIC50 [4]: 5.79; pIC50 [7]: 5.91; pIC50 [9]: 5.92; pIC50 [10]: 5.86; pIC50 ([15]; Homo sapiens, NCI-N87, 72 h): 6.28; pIC50 [16]: 5.70
5.02	–	–	–	–	–	–	–	–	C[C@@H]1CN(c2nc(-c3cnc(N)cc3C(F)(F)F)nc(N3C[C@H]4C[C@@H]3CO4)n2)C[C@H](C)O1	–
7.21	5.47	5.12	5.18	5.71	5.13	4.82	5.19	5.20	Nc1cc(C(F)(F)F)c(-c2cc(N3CCOCC3)nc(N3C[C@H]4OCCO[C@@H]4C3)n2)cn1	pIC50 [17]: 5.46
5.24	–	–	–	–	–	–	–	–	C[C@@H]1CN(c2cc(-c3cnc(N)cc3C(F)(F)F)nc(N3C[C@@H]4OCCO[C@@H]4C3)n2)C[C@H](C)O1	–
